High-throughput results: PubChem, several laboratories
Only some compounds are listed: those with a hit (about 3.7% of all), similar ones and a draw of the others.
NPY Y2 blocker: NPY-Y2 (human) receptor antagonism. 140,000 tested, 0.99% active. inhibition, % at 2.7 µM. NPY-Y2 expressing cells, antagonist mode. P49146; in the data active = inhibition above about 17%;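 also: 0% = vehicle with agonist challenge and 100% = reference antagonist with challenge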
Furin inhibitor: inhibitors of human furin | inhibition, % at 20 µM or 30 µM | 220,000 tested, 0.061% active | AID 463115 | P09958 | purified furin, fluorogenic substrate cleavage; in the data active = inhibition above about 25%
Target sequence (P09958 108-714 limits assumed): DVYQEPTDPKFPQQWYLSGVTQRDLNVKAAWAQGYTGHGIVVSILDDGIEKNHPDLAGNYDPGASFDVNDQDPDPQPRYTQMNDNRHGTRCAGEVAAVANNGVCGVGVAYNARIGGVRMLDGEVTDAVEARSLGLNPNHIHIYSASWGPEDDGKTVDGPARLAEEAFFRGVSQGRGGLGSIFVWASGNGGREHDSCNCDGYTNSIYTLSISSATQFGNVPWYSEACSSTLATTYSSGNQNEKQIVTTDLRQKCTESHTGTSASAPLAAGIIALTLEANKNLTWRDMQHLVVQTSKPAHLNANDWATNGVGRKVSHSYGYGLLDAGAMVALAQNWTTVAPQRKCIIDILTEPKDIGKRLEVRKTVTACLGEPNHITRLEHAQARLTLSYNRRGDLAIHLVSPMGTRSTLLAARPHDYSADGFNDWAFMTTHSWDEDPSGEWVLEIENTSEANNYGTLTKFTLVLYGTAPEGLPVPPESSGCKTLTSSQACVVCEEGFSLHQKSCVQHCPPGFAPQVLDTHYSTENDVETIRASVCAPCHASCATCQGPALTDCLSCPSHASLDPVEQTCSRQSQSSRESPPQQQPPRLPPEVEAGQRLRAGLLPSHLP
NPY2 pot ag: potentiates or activates human NPY-Y2 receptor | P49146 | cells expressing NPY-Y2, potentiator/agonist read-out | activation, % at 3.6 µM | 220,000 tested, 0.45% active; in the data active = activation above about 27%;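 also: cells stimulated with NPY near EC25 plus isoproterenol at EC100; 0% = vehicle plus submaximal agonist and 100% = vehicle plus saturating agonist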
NPY Y1 blocker: blocks the human neuropeptide Y Y1 receptor; AID 1040; HEK293-CNG Y1 cells, membrane potential fluorescence; NPY at EC95, then isoproterenol; 200,000 tested, 1% active; inhibition, % at 3.6 µM;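 active = inhibition above the campaign mean inhibition of all tested compounds plus 3 SD, cut at about 20% in these data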;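 also: 0% = DMSO wells given NPY plus isoproterenol and 100% = isoproterenol alone without NPY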
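Assay system: HEK293 cells with Y1 receptor plus CNG channel | Probe or stimulus: NPY (25 nM), isoproterenol (1 µM), Ro 20-1724 (25 µM) | Timing: Compound incubation 1 h at room temperature, readout 45 min post-stimulation | Measured by: Membrane-potential fluorescent dye readout | Benchmarks: High control isoproterenol alone, low control NPY with isoproterenol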
NPY-Y1 PAM-ag: potentiates or activates human NPY-Y1 receptor; NPY-Y1 expressing cells, potentiator/agonist activation; activation, % at 3.6 µM; 220,000 tested, 0.37% active; AID 1304; in the data active = activation above about 33%, passing the limit was not always enough;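 also: cells stimulated with NPY at EC10 then isoproterenol at EC100; 0% = low agonist plus stimulus and 100% = saturating agonist plus stimulus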
KCC2 mod: modulators of human KCC2 chloride dependent transport. KCC2 cells, thallium flux FluoZin-2 fluorescence. B-score of Tl+ flux slope (higher = more flux/activation; lower = inhibition) at 10 µM. 190,000 tested, 2.2% active;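 active = thallium flux slope and its plate-corrected score both differing from the plate sample mean at a set confidence after two filtering rounds, in either direction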;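 also: slope of fluorescence scaled to starting intensity during 10 to 20 s after thallium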
NPY-Y2 pot conf: confirmation of human NPY-Y2 receptor potentiators or agonists | shares compounds with NPY2 pot ag | cell-based NPY-Y2 potentiator/agonist assay | activation, % at 3.6 µM | 450 tested, 20% active; in the data active = activation above about 33%
NPY-Y1 counter: NPY-Y1 potentiation or agonism as NPY-Y2 counter-screen | shares compounds with NPY2 pot ag | Y1 HEK293-CNG cells, membrane potential fluorescence | activation, % at 3.6 µM | 450 tested, 20% active | AID 1651; in the data active = activation above about 45%;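 also: cells stimulated with submaximal NPY then isoproterenol with phosphodiesterase inhibitor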
NPY-Y1 agonist 2: human NPY-Y1 agonism as NPY-Y2 potentiator counter-screen. shares compounds with NPY2 pot ag. HEK293 Y1-CNGC, membrane potential fluorescence. activation, % at 3.6 µM. 450 tested, 37% active. AID 1702;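 active = activation above the mean of DMSO-only control wells plus 3 SD, cut at about 18% in these data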;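 also: cells stimulated with 1 µM isoproterenol plus the PDE inhibitor Ro 20-1724; 0% = isoproterenol with DMSO and no NPY and 100% = 40 nM NPY; Y1 agonists lower the membrane potential dye signal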
CNGC inh: cyclic nucleotide gated channel inhibition as counter-screen; AID 1703; inhibition, % at 3.6 µM; HEK293-CNG parental, isoproterenol cAMP, membrane potential fluorescence; 450 tested, 32% active; shares compounds with NPY2 pot ag;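 active = inhibition above the control-well mean plus 3 SD of those wells, cut at about 22% in these data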;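 also: 0% = DMSO with isoproterenol and 100% = DMSO without isoproterenol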
Y2 agonist ctr: counter-screen for NPY-Y2 potentiators: agonists of human NPY-Y2; shares compounds with NPY2 pot ag; HEK293 Y2/CNGC cells, membrane potential fluorescence, agonist mode; activation, % at 3.6 µM; 450 tested, 56% active;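 active = activation above the mean of solvent-only control wells plus 3 SD, cut at about 10% in these data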;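 also: cells stimulated by isoproterenol with no NPY added so direct agonism is tested; 0% = DMSO with isoproterenol alone and 100% = NPY at EC100 plus isoproterenol; agonism lowers probe fluorescence through less cAMP and CNG channel opening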
An asterisk follows results filed as active.

Results for CC(=O)c1c(C)[nH]c(C(=O)OCc2ccccc2F)c1C ?
Furin inhibitor: -8; NPY2 pot ag: 29*; NPY Y1 blocker: -2; NPY-Y1 PAM-ag: 9; KCC2 mod: 0.19; NPY-Y2 pot conf: 13; NPY-Y1 counter: 17; NPY-Y1 agonist 2: 16; CNGC inh: 27*; Y2 agonist ctr: 25*

What do the screens show for `CNS(=O)(=O)c1ccc(OC)c(-c2nnc3c4ccccc4c(C)nn23)c1`?
NPY Y2 blocker: 4; Furin inhibitor: -15; NPY2 pot ag: -21; NPY Y1 blocker: 6; NPY-Y1 PAM-ag: -6; KCC2 mod: 0.35

What do the screens show for `CC1=CC(=O)C(C(C)C)=C/C1=N/OS(=O)(=O)c1ccccc1`?
Furin inhibitor: -1; NPY2 pot ag: 63*; NPY-Y1 PAM-ag: 35; KCC2 mod: -2.5; NPY-Y2 pot conf: 26; NPY-Y1 counter: 9; NPY-Y1 agonist 2: 2; CNGC inh: 11; Y2 agonist ctr: 22*

Results for CCOC(=O)c1ccc(-n2c(=S)sc3c(=O)[nH]c(C)nc32)cc1 ?
NPY Y2 blocker: 4; Furin inhibitor: -22; NPY2 pot ag: 35*; NPY Y1 blocker: -8; NPY-Y1 PAM-ag: 28; KCC2 mod: 0.12; NPY-Y2 pot conf: 6; NPY-Y1 counter: 11; NPY-Y1 agonist 2: 11; CNGC inh: -7; Y2 agonist ctr: 12*

What do the screens show for `Cc1[nH]c2ccccc2c1C(Nc1nccs1)c1ccncc1` (stereo unspecified)?
NPY Y2 blocker: 1; Furin inhibitor: -17; NPY2 pot ag: 27*; NPY Y1 blocker: 6; NPY-Y1 PAM-ag: -8; KCC2 mod: -0.17; NPY-Y2 pot conf: -5; NPY-Y1 counter: 3; NPY-Y1 agonist 2: -11; CNGC inh: -4; Y2 agonist ctr: -8

Results for CN(C)S(=O)(=O)c1cccc2nsnc12 ?
NPY Y2 blocker: 0; Furin inhibitor: -21; NPY2 pot ag: -1; NPY Y1 blocker: -2; NPY-Y1 PAM-ag: 1

How did O=C(O)CSc1nc(-c2ccc(Cl)cc2)nc2c1oc1ccccc12 do in these assays?
NPY Y2 blocker: 11; Furin inhibitor: -9; NPY2 pot ag: -10; NPY Y1 blocker: 6; NPY-Y1 PAM-ag: -28; KCC2 mod: 1.5

What do the screens show for `CCOC(=O)Cn1c(=O)oc2cc(S(=O)(=O)Nc3ccc(F)cc3)ccc21`?
NPY Y2 blocker: -1; Furin inhibitor: -15; NPY2 pot ag: 36*; NPY Y1 blocker: -11; NPY-Y1 PAM-ag: 31; KCC2 mod: 0.68; NPY-Y2 pot conf: 16; NPY-Y1 counter: 20; NPY-Y1 agonist 2: 22*; CNGC inh: 33*; Y2 agonist ctr: 12*

What do the screens show for `COc1ccc(C(=O)N2CCC(O)(c3ccc(Cl)cc3)CC2)cc1OC`?
Furin inhibitor: -6; NPY2 pot ag: 95*; NPY-Y1 PAM-ag: 22; KCC2 mod: 0.89; NPY-Y2 pot conf: -2; NPY-Y1 counter: -10; NPY-Y1 agonist 2: -7; CNGC inh: 3; Y2 agonist ctr: 0

What do the screens show for `CC(C)=CCN1CCN(Cc2cc(F)ccc2-n2nc(C)cc2C)CC1CCO` (stereo unspecified)?
Furin inhibitor: -17; NPY2 pot ag: -12; NPY Y1 blocker: 17; NPY-Y1 PAM-ag: -15; KCC2 mod: 0.69
